Data from ChEMBL document CHEMBL4808210, “Mapping Chromone-3-Phenylcarboxamide Pharmacophore: Quid Est Veritas?” (J Med Chem, 2021).

How the values were obtained:
[1] = system: Caco-2; assay: Cytotoxicity against human Caco-2 cells assessed as effect on cell viability at 1 to 10 uM measured after 24 hrs by MTT assay; assay type: cell-based; conditions: caco-2, 24 h, dose 1-10 µM
Procedure, shortened: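 Caco-2 cells, and SH-SY5Y cells first differentiated toward a dopaminergic-like phenotype, were treated for 24 h with compounds at 1 and 10 μM. Metabolic activity was read as MTT reduction to formazan, relative to untreated cells. Mean ± SEM of at least three independent experiments, each in triplicate.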

[2] = system: MCF7; assay: Cytotoxicity against human MCF7 cells at 10 uM incubated for 24 to 48 hrs by Celltiter-Glo assay relative to control; assay type: cell-based; conditions: mcf7, 10 µM, time 24-48 hrs
Procedure, shortened: (§1)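 Cells (HEK-293, HUVEC, MCF-7) exposed to test compounds at 10 μM for 24 h; cytotoxicity read in triplicate with a luminescence kit measuring intracellular ATP levels.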

[3] = species on record: Homo sapiens; assay: Selectivity index, ratio of IC50 for recombinant human MAO-A expressed in baculovirus infected BTI-TN- 5B1-4 insect cells to IC50 for recombinant human MAO-B expressed in baculovirus infected BTI-TN- 5B1-4 insect cells using kynuramine as substrate preincubated for 10 mins in presence of substrate followed by enzyme addition and measured every minute for 30 mins by spectrophotometry analysis
Procedure, shortened: (§2)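 Recombinant hMAO-A and hMAO-B were assayed with kynuramine as substrate. Percent inhibition was taken at 10 μM, the highest concentration tested. Where the hMAO-A IC₅₀ was not reached, it was taken as 10 μM.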

[4] = system: HEK293; assay: Cytotoxicity against HEK293 cells incubated for 24 to 48 hrs by Celltiter-Glo assay; assay type: cell-based, Homo sapiens
[5] = system: SH-SY5Y; assay: Cytotoxicity against human SH-SY5Y cells assessed as effect on NR uptake at 1 to 10 uM measured after 24 hrs by neutral red uptake assay; assay type: cell-based; conditions: dose 1-10 µM
Procedure, shortened: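 Differentiated SH-SY5Y cells were exposed to compounds at 1 and 10 μM for 24 h. Lysosomal activity was read as neutral red dye uptake and compared with untreated cells. Mean ± SEM of at least three independent experiments run in triplicate.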

[6] = target: ATP-dependent translocase ABCB1 (Homo sapiens, UniProt P08183); assay: Modulation of P-gp-mediated Rhodamine-123 efflux in human Caco-2 cells assessed as Rhodamine-123 accumulation at 10 uM pretreated for 30 mins in presence or absence of Zos followed by Rho-123 addition and measured after 90 mins by fluorescence spectroscopy; assay type: cell-based; conditions: caco-2, 2 h, time 120 min
ATP-dependent translocase ABCB1, sequence (P08183 whole entry): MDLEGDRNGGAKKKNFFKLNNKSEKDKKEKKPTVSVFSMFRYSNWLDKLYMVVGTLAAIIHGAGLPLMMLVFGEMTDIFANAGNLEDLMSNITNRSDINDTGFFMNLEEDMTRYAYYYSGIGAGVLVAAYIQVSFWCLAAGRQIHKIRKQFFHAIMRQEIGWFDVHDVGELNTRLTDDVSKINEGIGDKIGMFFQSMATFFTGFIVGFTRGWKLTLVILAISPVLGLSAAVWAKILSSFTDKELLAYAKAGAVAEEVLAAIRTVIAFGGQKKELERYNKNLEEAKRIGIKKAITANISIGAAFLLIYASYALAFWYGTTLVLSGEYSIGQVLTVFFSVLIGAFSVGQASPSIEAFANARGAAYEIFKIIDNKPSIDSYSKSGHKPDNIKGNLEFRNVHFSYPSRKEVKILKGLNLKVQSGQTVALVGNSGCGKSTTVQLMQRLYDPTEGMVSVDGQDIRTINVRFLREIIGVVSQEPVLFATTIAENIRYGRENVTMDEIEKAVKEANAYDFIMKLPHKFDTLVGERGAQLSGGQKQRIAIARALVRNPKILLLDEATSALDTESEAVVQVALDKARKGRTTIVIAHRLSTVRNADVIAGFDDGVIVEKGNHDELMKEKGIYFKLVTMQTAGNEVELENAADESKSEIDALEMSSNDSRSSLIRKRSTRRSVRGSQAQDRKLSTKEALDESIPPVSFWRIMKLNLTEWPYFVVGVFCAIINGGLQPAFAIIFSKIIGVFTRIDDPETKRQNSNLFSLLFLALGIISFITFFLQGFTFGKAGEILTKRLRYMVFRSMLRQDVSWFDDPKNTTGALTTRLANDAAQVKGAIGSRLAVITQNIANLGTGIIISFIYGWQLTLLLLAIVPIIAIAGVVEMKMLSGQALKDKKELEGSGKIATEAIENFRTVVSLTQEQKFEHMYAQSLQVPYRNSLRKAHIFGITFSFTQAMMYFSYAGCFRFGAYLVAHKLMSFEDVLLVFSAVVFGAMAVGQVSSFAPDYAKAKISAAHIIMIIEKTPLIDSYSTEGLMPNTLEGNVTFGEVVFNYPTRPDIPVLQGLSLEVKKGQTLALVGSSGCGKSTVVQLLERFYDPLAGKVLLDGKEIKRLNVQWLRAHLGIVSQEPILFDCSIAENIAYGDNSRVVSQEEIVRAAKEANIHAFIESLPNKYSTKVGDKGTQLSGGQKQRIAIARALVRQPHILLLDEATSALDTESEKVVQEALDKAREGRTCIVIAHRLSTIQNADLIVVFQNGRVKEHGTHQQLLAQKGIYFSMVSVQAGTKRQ
Procedure, shortened: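 Caco-2 cells were exposed to compounds at 10 μM during incubation with the P-gp substrate rhodamine 123 (5 μM). Zosuquidar served as the specific P-gp inhibitor. Cellular rhodamine 123 was read by fluorescence spectroscopy. Mean ± SEM of at least three independent experiments in triplicate.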

[7] = target: T1, Amine oxidase [flavin-containing] B (Homo sapiens, UniProt P27338); assay: Time dependent inhibition of recombinant human MAO-B expressed in baculovirus infected BTI-TN- 5B1-4 insect cells assessed as increase in enzyme activity at IC80 measured after 120 mins; conditions: bti-tn-5b1-4, 2 h
T1 sequence (P27338 whole entry): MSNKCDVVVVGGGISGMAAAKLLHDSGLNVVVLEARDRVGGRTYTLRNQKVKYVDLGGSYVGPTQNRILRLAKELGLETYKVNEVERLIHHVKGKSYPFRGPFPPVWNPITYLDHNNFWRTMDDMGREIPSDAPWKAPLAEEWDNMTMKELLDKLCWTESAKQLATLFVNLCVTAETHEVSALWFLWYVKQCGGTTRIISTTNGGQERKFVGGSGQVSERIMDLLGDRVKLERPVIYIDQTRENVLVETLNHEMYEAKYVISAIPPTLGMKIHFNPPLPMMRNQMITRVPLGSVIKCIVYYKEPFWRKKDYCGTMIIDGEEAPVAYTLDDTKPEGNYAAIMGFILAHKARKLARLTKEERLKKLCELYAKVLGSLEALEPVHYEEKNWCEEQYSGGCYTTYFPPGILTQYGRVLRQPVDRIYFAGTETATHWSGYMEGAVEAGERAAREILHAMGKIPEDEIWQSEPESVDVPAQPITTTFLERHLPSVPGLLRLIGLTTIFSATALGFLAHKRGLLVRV

[8] = target: T2, MAO-A (Homo sapiens, UniProt P21397); assay: Inhibition of recombinant human MAO-A expressed in baculovirus infected BTI-TN- 5B1-4 insect cells at 10 uM using kynuramine as substrate preincubated for 10 mins in presence of substrate followed by enzyme addition and measured every minute for 30 mins by spectrophotometry analysis relative to control; conditions: probe kynuramine, time 40 min; procedure, shortened: as §2
T2 sequence (P21397 whole entry): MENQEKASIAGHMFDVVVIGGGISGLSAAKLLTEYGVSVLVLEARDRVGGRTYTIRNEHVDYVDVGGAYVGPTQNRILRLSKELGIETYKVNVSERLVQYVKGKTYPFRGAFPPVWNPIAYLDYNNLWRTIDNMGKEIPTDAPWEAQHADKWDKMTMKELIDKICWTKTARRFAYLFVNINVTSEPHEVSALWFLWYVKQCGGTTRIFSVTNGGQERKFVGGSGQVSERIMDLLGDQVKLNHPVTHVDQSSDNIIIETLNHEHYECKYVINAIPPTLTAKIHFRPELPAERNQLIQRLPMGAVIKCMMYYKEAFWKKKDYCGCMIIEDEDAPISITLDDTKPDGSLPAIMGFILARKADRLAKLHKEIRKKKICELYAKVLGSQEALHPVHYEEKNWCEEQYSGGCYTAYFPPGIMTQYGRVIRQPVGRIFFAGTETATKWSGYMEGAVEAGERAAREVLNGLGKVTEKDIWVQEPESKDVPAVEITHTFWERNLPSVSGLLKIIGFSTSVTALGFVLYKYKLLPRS

[9] = system: SH-SY5Y; assay: Protection against iron(III)-induced damage in human SH-SY5Y cells assessed as increase in lysosomal activity at 10 uM pretreated for 30 mins followed by iron(III) treatment after 24 hrs by NR uptake assay relative to control; assay type: functional; conditions: time 24.5 hrs
Procedure, shortened: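 Differentiated SH-SY5Y cells were pretreated with compounds at 1 or 10 μM for 30 min, then exposed to iron(III) at 1000 or 1500 μM for 24 h. Viability was read by neutral red uptake. Mean ± SD of three independent experiments, two-way ANOVA.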

[10] = target: T1, Amine oxidase [flavin-containing] B; assay: Inhibition of recombinant human MAO-B expressed in baculovirus infected BTI-TN- 5B1-4 insect cells using kynuramine as substrate preincubated for 10 mins in presence of substrate followed by enzyme addition and measured every minute for 30 mins by spectrophotometry analysis; assay type: cell-based
[11] = system: HEK293; assay: Cytotoxicity against HEK293 cells at 10 uM incubated for 24 to 48 hrs by Celltiter-Glo assay relative to control; assay type: cell-based; conditions: human, hek293, 10 µM, time 24-48 hrs; procedure, shortened: as §1
[12] = system: HUVEC; assay: Cytotoxicity against HUVEC cells incubated for 24 to 48 hrs by Celltiter-Glo assay; assay type: cell-based, Homo sapiens; conditions: huvec
[13] = target: T1, Amine oxidase [flavin-containing] B; assay: Mixed-type inhibition of recombinant human MAO-B expressed in baculovirus infected BTI-TN- 5B1-4 insect cells at 1 to 5 nM using varying levels of kynuramine as substrate by Lineweaver-Burk plot analysis; conditions: dose 1-5 nM
Procedure, shortened: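 Initial rates of hMAO-B activity were measured at six kynuramine concentrations (10−100 μM), without inhibitor and at three inhibitor concentrations. Kinetic parameters were read from a double-reciprocal Lineweaver−Burk plot. An Ackermann−Potter plot of total enzyme concentration was also constructed.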

[14] = target: hERG (Homo sapiens, UniProt Q12809); assay: Inhibition of human ERG at 10 uM incubated for 2 hrs by fluorescence polarization assay relative to control
hERG, sequence (Q12809 whole entry): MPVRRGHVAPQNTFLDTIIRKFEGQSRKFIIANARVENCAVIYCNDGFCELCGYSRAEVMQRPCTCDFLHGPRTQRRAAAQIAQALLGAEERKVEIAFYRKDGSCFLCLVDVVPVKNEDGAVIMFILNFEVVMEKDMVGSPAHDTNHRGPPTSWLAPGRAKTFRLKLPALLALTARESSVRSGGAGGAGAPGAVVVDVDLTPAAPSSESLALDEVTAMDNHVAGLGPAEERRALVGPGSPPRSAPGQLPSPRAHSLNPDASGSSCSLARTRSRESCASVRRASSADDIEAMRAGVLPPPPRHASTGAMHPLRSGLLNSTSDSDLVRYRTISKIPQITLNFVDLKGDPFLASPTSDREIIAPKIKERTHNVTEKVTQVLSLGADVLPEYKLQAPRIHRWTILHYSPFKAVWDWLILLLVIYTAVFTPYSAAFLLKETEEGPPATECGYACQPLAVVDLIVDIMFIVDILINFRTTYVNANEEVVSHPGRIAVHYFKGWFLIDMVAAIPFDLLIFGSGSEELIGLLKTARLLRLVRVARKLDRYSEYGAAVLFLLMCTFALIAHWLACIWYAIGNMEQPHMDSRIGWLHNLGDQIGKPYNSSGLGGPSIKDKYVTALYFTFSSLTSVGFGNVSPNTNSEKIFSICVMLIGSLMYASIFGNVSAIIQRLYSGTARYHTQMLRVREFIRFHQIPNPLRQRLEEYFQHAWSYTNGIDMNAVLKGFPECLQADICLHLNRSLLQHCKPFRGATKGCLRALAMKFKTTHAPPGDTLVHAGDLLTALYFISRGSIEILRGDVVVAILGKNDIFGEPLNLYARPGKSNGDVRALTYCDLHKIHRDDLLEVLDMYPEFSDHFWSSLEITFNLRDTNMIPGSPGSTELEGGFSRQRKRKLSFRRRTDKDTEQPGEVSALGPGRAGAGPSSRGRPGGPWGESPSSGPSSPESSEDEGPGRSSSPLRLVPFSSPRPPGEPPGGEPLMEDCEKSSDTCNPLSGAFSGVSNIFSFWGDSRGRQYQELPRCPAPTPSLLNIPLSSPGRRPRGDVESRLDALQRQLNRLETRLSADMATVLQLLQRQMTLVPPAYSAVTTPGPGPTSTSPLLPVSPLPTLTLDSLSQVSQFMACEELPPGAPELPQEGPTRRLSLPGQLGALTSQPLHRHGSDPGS
Procedure, shortened: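 hERG binding was measured by fluorescence polarization, using a homogenized membrane preparation containing hERG plus a fluorescent tracer. A drop in FP signal from tracer displacement was read as inhibition. Compounds were tested at 10 μM.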

[15] = system: MCF7; assay: Cytotoxicity against human MCF7 cells incubated for 24 to 48 hrs by Celltiter-Glo assay; assay type: cell-based
[16] = system: HUVEC; assay: Cytotoxicity against HUVEC cells at 10 uM incubated for 24 to 48 hrs by Celltiter-Glo assay relative to control; assay type: cell-based; conditions: human, time 24-48 hrs; procedure, shortened: as §1

Which Activity [1] does the source give for O=C(Nc1cccc(Cl)c1)c1csc2ccccc2c1=O here?
The Activity was “Non-Toxic”.

What about the Activity [2] of the same compound?
The Activity was less than 10%.

What about the Ratio IC50 [3] of the same compound?
Its Ratio IC50 is greater than 6570.

What about the IC50 [4] of the same compound?
The IC50 was “Not Active”.

And the Activity [5]?
The Activity was “Non-Toxic”.

And the Activity [6]?
Its Activity is “Not Active”.

What about the TDI [7] of the same compound?
Its TDI is “Active”.

And the inhibition at 0.5 h, 10 µM [8]?
Its inhibition at 0.5 h, 10 µM is 0.7%.

And the Activity [9]?
The Activity was 63%.

What about the IC50 [10] of the same compound?
Its IC50 is 1.52 nM.

What about the Activity [11] of the same compound?
The Activity was less than 10%.

What about the IC50 [12] of the same compound?
Its IC50 is “Not Active”.

And the “inhibition (INH)” value [13]?
The value was “Active”.

What about the inhibition at 2 h, 10 µM [14] of the same compound?
Its inhibition at 2 h, 10 µM is less than 10%.

What about the IC50 [15] of the same compound?
The IC50 was “Not Active”.

And the Activity [16]?
Its Activity is less than 10%.
